Source: ChEMBL document CHEMBL4304789, “Design, Synthesis, and Biological Evaluation of 2,4-Imidazolinedione Derivatives as HDAC6 Isoform-Selective Inhibitors” (ACS Med Chem Lett, 2019)
Activity calls are given as the source filed them. The calls are words filed in the database; no cut-off is given here.

What was measured:
[1] = test system: HL-60; test: Induction of cell cycle arrest in human HL60 cells assessed as accumulation of cells at G1 phase at 0.25 to 0.45 uM incubated for 48 hrs by PI staining based flow cytometric analysis; assay type: functional
Procedure, shortened: (§1)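 PI staining of HL-60 cells, with DMSO-treated cells as control, used to read cell-cycle phase distribution including G1 and subG1 fractions. Mean ± SD of at least three independent experiments.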

[2] = test system: HCT-116; test: Antiproliferative activity against human HCT116 cells incubated for 48 hrs by MTT assay; assay type: functional, cell-based; conditions: HCT-116, 48 h
[3] = target: T1, Histone deacetylase 8 (Homo sapiens, UniProt Q9BY41); test: Inhibition of HDAC8 (unknown origin) using Ac-LeuGlyLys(tfa)-AMC as substrate preincubated for 5 mins followed by substrate addition and measured after 60 mins by fluorescence based assay
T1 sequence (Q9BY41 whole entry): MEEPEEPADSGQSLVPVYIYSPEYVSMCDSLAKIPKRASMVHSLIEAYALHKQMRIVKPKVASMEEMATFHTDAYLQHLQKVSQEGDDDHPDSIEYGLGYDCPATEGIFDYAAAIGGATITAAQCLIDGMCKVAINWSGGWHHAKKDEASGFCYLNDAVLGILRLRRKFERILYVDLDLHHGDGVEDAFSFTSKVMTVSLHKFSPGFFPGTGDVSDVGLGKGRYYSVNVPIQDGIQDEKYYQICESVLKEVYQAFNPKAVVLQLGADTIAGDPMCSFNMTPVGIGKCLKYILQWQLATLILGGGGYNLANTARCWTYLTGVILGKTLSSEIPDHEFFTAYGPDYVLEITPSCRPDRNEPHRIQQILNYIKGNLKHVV

[4] = target: T2, Protein deacetylase HDAC6 (Homo sapiens, UniProt Q9UBN7); test: Inhibition of HDAC6 (unknown origin) using Ac-LeuGlyLys(Ac)-AMC as substrate preincubated for 5 mins followed by substrate addition and measured after 60 mins by fluorescence based assay
T2 sequence (Q9UBN7 whole entry): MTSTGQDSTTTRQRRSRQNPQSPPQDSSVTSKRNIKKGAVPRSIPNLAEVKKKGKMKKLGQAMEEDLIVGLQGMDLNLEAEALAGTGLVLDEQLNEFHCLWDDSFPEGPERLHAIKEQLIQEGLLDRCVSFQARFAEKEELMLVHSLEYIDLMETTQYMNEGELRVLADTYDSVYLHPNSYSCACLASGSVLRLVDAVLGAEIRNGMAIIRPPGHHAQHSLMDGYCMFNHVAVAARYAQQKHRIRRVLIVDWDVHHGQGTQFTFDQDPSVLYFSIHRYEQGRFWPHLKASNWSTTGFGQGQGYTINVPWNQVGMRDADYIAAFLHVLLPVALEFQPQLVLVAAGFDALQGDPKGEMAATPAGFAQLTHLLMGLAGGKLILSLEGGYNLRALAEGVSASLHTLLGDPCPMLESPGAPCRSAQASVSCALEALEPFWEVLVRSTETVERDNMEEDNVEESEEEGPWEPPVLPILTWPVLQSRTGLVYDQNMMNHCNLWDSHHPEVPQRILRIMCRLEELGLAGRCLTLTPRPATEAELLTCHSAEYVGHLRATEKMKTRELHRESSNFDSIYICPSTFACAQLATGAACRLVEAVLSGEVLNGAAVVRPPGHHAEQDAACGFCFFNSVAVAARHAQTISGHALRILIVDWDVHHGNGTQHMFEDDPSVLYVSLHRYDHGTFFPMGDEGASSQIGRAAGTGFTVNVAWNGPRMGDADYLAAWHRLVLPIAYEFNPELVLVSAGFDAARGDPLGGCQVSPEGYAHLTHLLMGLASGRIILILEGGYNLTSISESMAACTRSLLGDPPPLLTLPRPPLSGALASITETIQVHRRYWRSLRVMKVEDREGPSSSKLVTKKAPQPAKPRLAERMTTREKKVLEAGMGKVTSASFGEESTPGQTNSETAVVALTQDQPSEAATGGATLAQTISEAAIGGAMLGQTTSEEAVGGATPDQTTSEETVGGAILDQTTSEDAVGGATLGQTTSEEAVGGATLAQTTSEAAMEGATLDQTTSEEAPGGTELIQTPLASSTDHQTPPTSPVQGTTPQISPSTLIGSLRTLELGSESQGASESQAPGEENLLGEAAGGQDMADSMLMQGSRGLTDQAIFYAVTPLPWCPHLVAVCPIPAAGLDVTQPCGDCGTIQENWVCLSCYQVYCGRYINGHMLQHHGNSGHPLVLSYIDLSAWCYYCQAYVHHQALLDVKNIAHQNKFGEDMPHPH

[5] = test system: HL-60; test: Induction of cell cycle arrest in human HL60 cells assessed as accumulation of cells at subG1 phase at 0.25 to 0.45 uM incubated for 48 hrs by PI staining based flow cytometric analysis; assay type: functional; procedure, shortened: as §1
[6] = organism: Homo sapiens; test: Selectivity ratio of IC50 for HDAC3 (unknown origin) to IC50 for HDAC6 (unknown origin)
Procedure, shortened: (§2)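 Each isoform's IC50 comes from a dose–effect curve in an HDAC isoform inhibition panel, with replicates n ≥ 2. The ratio is that isoform's IC50 divided by the HDAC6 IC50.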

[7] = organism: Homo sapiens; test: Selectivity ratio of IC50 for HDAC8 (unknown origin) to IC50 for HDAC6 (unknown origin); procedure, shortened: as §2
[8] = organism: Homo sapiens; test: Selectivity ratio of IC50 for HDAC11 (unknown origin) to IC50 for HDAC6 (unknown origin); procedure, shortened: as §2
[9] = test system: HL-60; test: Induction of apoptosis in human in human HL60 cells assessed as increase in caspase 3 activation at 0.25 to 0.75 uM using […] as substrate preincubated for 24 to 48 hrs followed by substrate addition and measured after 1.5 hrs by fluorescence based assay; assay type: functional, cell-based
Procedure, shortened: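 HL-60 cells exposed to 0.25, 0.45 and 0.75 μM for 24 and 48 h, with untreated cells as control; activated caspase 3 measured. Mean ± SD of at least three independent experiments; significance versus untreated control set at p < 0.05.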

[10] = organism: Homo sapiens; test: Selectivity ratio of IC50 for HDAC2 (unknown origin) to IC50 for HDAC6 (unknown origin); procedure, shortened: as §2
[11] = organism: Homo sapiens; test: Selectivity ratio of IC50 for HDAC9 (unknown origin) to IC50 for HDAC6 (unknown origin); procedure, shortened: as §2
[12] = organism: Homo sapiens; test: Selectivity ratio of IC50 for HDAC7 (unknown origin) to IC50 for HDAC6 (unknown origin); procedure, shortened: as §2
[13] = target: Histone deacetylase (Homo sapiens) (UniProt Q13547+O15379+Q9UBN7+Q92769+Q9UQL6+Q8WUI4+Q9BY41+Q96DB2+P56524+Q9UKV0+Q969S8); conditions: at 0.08 to 1.6 µM
[14] = organism: Homo sapiens; test: Selectivity ratio of IC50 for HDAC4 (unknown origin) to IC50 for HDAC6 (unknown origin); procedure, shortened: as §2
[15] = organism: Homo sapiens; test: Selectivity ratio of IC50 for HDAC1 (unknown origin) to IC50 for HDAC6 (unknown origin); procedure, shortened: as §2

Row | Structure (SMILES) | Activity [1] | IC50 [2] | IC50 [3] | IC50 [4] | Activity [5] | Ratio IC50 [6] | Ratio IC50 [7] | Ratio IC50 [8] | Activity [9] | Ratio IC50 [10] | Ratio IC50 [11] | Ratio IC50 [12] | inhibition [13] | Ratio IC50 [14] | Ratio IC50 [15]
1 | O=C(CCC1C(=O)N(c2ccc(Cl)cc2)C(=O)N1Cc1ccc(Br)cc1)Nc1ccc(C(=O)NO)cc1 (stereo not drawn) | Active | 1250 nM | 6.7 µM | 9.7 nM | Active | – | – | – | – | – | – | – | – | – | –
2 | O=C(CCC1C(=O)N(c2ccc(Cl)cc2)C(=O)N1Cc1ccccc1)Nc1ccc(C(=O)NO)cc1 (stereo not drawn) | – | 2250 nM | 3.6 µM | 7.6 nM | – | – | – | – | – | – | – | – | – | – | –
3 | Cc1ccc(CN2C(=O)N(c3ccc(Cl)cc3)C(=O)C2CCC(=O)Nc2ccc(C(=O)NO)cc2)cc1 (stereo not drawn) | Active | 830 nM | > 100 µM | 4.4 nM | Active | 53 | > 20000 | > 20000 | Active | 63 | > 20000 | > 20000 | Active | > 20000 | 218
